Source: ChEMBL document CHEMBL4680104, “Structure-Based Optimization of Small-Molecule Inhibitors for the β-Catenin/B-Cell Lymphoma 9 Protein-Protein Interaction” (J Med Chem, 2018)
pKi: −log10 of the molar value.

Assays:
[1] = target: T1, beta-catenin-B-cell lymphoma 9 protein complex (Homo sapiens, UniProt P35222); assay: Inhibition of protein interaction between beta-catenin (unknown origin)/BCL9 (unknown origin) by Alpha-screen competitive inhibition assay; assay type: protein-complex assay
T1 sequence (P35222 whole entry): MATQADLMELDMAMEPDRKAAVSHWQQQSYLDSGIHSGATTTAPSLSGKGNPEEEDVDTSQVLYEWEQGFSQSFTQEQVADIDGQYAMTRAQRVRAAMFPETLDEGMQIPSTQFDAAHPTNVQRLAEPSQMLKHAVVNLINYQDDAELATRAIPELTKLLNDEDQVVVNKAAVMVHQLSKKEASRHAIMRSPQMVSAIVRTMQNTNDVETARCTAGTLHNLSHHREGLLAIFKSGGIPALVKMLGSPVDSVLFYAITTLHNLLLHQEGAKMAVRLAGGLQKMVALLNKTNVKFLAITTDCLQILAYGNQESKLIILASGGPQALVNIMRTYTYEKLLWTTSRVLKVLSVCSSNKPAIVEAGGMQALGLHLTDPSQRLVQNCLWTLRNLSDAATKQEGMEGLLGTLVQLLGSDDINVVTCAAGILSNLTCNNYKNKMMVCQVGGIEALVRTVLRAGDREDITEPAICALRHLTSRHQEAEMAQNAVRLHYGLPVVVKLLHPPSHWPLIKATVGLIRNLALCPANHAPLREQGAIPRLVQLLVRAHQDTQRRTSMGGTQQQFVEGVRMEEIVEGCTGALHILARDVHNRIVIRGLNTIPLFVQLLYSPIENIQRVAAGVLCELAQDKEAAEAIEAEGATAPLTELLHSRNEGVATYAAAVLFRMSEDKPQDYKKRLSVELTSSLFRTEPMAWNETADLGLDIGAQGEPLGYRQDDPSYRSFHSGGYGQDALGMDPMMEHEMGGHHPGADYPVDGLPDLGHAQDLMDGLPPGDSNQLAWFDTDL
T1 sequence (O00512 whole entry): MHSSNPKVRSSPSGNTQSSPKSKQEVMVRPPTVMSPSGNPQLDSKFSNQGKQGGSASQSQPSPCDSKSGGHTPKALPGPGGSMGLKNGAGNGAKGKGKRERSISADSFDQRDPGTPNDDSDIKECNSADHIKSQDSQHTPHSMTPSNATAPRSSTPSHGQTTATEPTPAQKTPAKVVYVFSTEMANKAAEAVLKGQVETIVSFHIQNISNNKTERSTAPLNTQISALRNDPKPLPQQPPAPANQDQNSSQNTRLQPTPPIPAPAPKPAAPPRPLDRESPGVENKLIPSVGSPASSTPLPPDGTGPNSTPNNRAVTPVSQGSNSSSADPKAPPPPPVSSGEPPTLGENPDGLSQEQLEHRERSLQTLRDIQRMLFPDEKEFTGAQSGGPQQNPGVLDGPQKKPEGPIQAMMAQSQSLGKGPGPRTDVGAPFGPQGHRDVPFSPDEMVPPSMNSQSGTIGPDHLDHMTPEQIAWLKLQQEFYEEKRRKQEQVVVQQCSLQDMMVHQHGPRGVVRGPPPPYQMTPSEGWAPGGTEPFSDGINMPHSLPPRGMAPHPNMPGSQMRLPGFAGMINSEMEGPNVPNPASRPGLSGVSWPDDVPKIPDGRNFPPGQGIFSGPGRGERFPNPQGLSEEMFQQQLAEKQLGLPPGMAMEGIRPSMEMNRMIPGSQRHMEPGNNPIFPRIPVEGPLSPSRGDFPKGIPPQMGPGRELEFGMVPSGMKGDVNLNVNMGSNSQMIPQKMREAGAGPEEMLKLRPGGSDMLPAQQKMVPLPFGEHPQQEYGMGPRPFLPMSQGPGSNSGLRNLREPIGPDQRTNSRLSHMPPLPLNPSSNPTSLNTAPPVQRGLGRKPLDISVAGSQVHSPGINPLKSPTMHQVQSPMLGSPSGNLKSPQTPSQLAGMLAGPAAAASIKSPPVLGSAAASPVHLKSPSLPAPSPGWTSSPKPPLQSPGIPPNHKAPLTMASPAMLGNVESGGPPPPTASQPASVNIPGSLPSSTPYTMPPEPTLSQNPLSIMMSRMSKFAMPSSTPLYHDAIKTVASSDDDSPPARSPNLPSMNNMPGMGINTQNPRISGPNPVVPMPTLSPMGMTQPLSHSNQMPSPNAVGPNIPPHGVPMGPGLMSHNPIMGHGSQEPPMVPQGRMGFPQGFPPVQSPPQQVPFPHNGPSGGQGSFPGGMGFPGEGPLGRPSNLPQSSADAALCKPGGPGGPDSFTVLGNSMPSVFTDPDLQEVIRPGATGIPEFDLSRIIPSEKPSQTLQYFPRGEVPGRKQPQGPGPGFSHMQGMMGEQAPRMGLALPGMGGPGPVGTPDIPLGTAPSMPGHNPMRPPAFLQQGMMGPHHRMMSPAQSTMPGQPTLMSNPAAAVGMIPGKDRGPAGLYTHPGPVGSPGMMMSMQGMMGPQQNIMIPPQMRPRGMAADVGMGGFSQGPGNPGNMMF
Procedure, shortened: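 Purified His6-tagged full-length β-catenin (40 nM) preincubated with biotinylated BCL9 (5 nM) for 30 min at 4 °C. Inhibitor dilutions then added, 1 h at 4 °C, followed by donor and acceptor beads (10 μg/mL final) for 1 h at 4 °C. IC50 obtained by nonlinear least-squares fit and converted to Ki by the Nikolovska-Coleska method. Triplicate, mean ± SD.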

[2] = Inhibition of protein interaction between beta-catenin D145A/E155A mutant (unknown origin)/N-terminal biotinylated human BCL9 ( 350 to 375 residues) incubated for 1 hr by Alpha-screen competitive inhibition assay
[3] = target: beta-catenin-B-cell lymphoma 9 protein complex (Homo sapiens) (UniProt P35222+O00512); assay: Inhibition of protein interaction between beta-catenin /BCL9 in human SW480 cells assessed as reduction in active form of beta-catenin expression incubated for 24 hrs by Western blot analysis; assay type: cell-based
Procedure, shortened: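 SW480 cells at 1 × 10^6 cells/mL were treated with a range of inhibitor concentrations for 24 h. Cells were lysed in Tris/NaCl/NP-40/deoxycholate/SDS buffer with protease inhibitors. Lysates were run on 8% SDS-PAGE and blotted to nitrocellulose. Blots were probed overnight at 4 °C for total β-catenin (mostly the E-cadherin-bound pool), active β-catenin (dephosphorylated S37/T41), cyclin D1, c-myc and β-tubulin. Detection used infrared secondary antibodies. Duplicate.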

[4] = Drug level in human HCT-116 cells assessed as cell membrane bound compound level at 50 uM incubated for 6 hrs at 4 degC in presence of DMEM media with 10% FBS; assay type: ADME, cell membranes; conditions: hct-116, 6 h
Procedure, shortened: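 Cells were incubated with 50 μM compound for 6 h in 5 mL DMEM with 10% FBS, at 37 °C or at 4 °C. Cell-bound compound was quantified by a previously described method and expressed as nmol per million cells. The 4 °C incubation was used to estimate binding to the cell membrane through nonspecific association.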

[5] = Effect on HPRT mRNA expression in human SW480 cells at 1 uM incubated for 24 hrs by qPCR analysis relative to control; assay type: ADME, cell-based; conditions: read-out: FC
Procedure, shortened: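 SW480 cells at 1 × 10^6/mL were treated with inhibitor for 24 h. Total RNA was extracted with TRIzol and cDNA made by first-strand synthesis. SYBR green qPCR used human HPRT primers, with CT values normalised to GAPDH as internal reference. Performed in triplicate.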

SMILES: Cl.Cl.O=C(Nc1ccc(O[C@H]2CCNC2)c(-c2ccc(F)cc2)c1)c1ccc(O[C@H]2CCNC2)c(-c2ccc(F)c(F)c2)c1
- pKi [1]: 5.68

SMILES: Cl.Cl.O=C(Nc1ccc(O[C@@H]2CCNC2)c(-c2cccc(-c3nn[nH]n3)c2)c1)c1ccc(O[C@H]2CCNC2)c(-c2ccc(F)c(F)c2)c1
- pKi [2]: 4.92
- inhibition [3]: Dose-dependent effect
- Drug uptake [4]: 77%

SMILES: Cl.Cl.O=C(Nc1ccc(O[C@H]2CCNC2)c(-c2ccc(F)cc2)c1)c1ccc(O[C@H]2CCNC2)c(-c2ccc3ccsc3c2)c1
- pKi [2]: 4.92
- inhibition [3]: Dose-dependent effect
- fold induction at 1 µM [5]: 1.09
